Assay results taken from ChEMBL document CHEMBL3616442, “Unconventional Knoevenagel-type indoles: Synthesis and cell-based studies for the identification of pro-apoptotic agents” (Eur J Med Chem, 2015).
pEC50: −log10 of the molar value.

Assays:
[1] = Growth inhibition of human LOXIMVI cells after 48 hrs by sulforhodamine B assay; assay type: functional; conditions: LOX IMVI
Outline: (§1)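 NCI 60-cell-line screen. Compounds tested at five 10-fold dilutions from 10^-4 to 10^-8 M. Cells exposed for the last 48 h of a 72 h incubation, growth estimated by sulforhodamine B protein assay. GI50 is the concentration giving 50% growth inhibition. Values beyond the tested range are expressed as greater or lesser than the extreme concentration.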

[2] = Growth inhibition of human MOLT4 cells after 48 hrs by sulforhodamine B assay; assay type: functional; conditions: MOLT-4, 48 h; outline: as §1
MT4 = assay: Antiproliferative activity against human MT4 cells after 96 hrs by MTT assay; assay type: functional, cell-based; conditions: MT4, 96 h
Outline: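 Exponentially growing MT-4 cells (CD4+ human T-cells carrying integrated HTLV-1 genome), seeded at 1×10^5 cells/mL in RPMI-1640 with 10% FCS and antibiotics. Serial dilutions of compound (DMSO stock 100 mM, diluted in medium), 37 °C, 5% CO₂, 96 h. Viability read by MTT. 50% inhibition versus untreated controls by linear regression. Mean ± SD of three independent determinations.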

TK-10 = assay: Growth inhibition of human TK10 cells after 48 hrs by sulforhodamine B assay; assay type: functional; conditions: TK-10, 48 h
KM12 = assay: Growth inhibition of human KM12 cells after 48 hrs by sulforhodamine B assay; assay type: functional; conditions: KM12, 48 h; outline: as §1
[3] = Growth inhibition of human SF539 cells after 48 hrs by sulforhodamine B assay; assay type: functional; conditions: SF-539, 48 h
SK-MEL-2 = assay: Growth inhibition of human SK-MEL-2 cells after 48 hrs by sulforhodamine B assay; assay type: functional; conditions: SK-MEL-2, 48 h
NCI-H226 = assay: Growth inhibition of human NCI-H226 cells after 48 hrs by sulforhodamine B assay; assay type: functional; conditions: NCI-H226, 48 h; outline: as §1
[4] = Growth inhibition of human Hs 578T cells after 48 hrs by sulforhodamine B assay; assay type: functional; outline: as §1
HCT-15 = assay: Growth inhibition of human HCT15 cells after 48 hrs by sulforhodamine B assay; assay type: functional; conditions: HCT-15, 48 h; outline: as §1
HL-60(TB) = assay: Growth inhibition of human HL-60(TB) cells after 48 hrs by sulforhodamine B assay; assay type: functional; conditions: HL-60, 48 h
Outline: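 NCI 60-cell-line screen, HL-60(TB) included. Compound given at five 10-fold dilutions from 10^-4 to 10^-8 M. Cells exposed for the last 48 h of a 72 h incubation. Growth or viability estimated by sulforhodamine B protein assay. GI50 is the concentration giving 50% growth inhibition. Values outside the tested range are reported as greater or less than the highest or lowest concentration.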

[5] = Growth inhibition of human EKVX cells after 48 hrs by sulforhodamine B assay; assay type: functional; outline: as §1
Malme-3M = assay: Growth inhibition of human MALME-3M cells after 48 hrs by sulforhodamine B assay; assay type: functional; outline: as §1
SK-MEL-28 = assay: Growth inhibition of human SK-MEL-28 cells after 48 hrs by sulforhodamine B assay; assay type: functional; conditions: SK-MEL-28, 48 h
NCI-H460 = assay: Growth inhibition of human NCI-H460 cells after 48 hrs by sulforhodamine B assay; assay type: functional; conditions: NCI-H460, 48 h; outline: as §1
[6] = Growth inhibition of human RXF393 cells after 48 hrs by sulforhodamine B assay; assay type: functional; conditions: RXF 393, 48 h
MDA-MB-468 = assay: Growth inhibition of human MDA-MB-468 cells after 48 hrs by sulforhodamine B assay; assay type: functional; conditions: MDA-MB-468, 48 h; outline: as §1
SNB-19 = assay: Growth inhibition of human SNB19 cells after 48 hrs by sulforhodamine B assay; assay type: functional; conditions: SNB-19, 48 h
U-251 = assay: Growth inhibition of human U251 cells after 48 hrs by sulforhodamine B assay; assay type: functional; conditions: U-251, 48 h
K562 = assay: Growth inhibition of human K562 cells after 48 hrs by sulforhodamine B assay; assay type: functional; conditions: K562, 48 h; outline: as §1
UO-31 = assay: Growth inhibition of human UO31 cells after 48 hrs by sulforhodamine B assay; assay type: functional; conditions: UO-31, 48 h
[7] = Growth inhibition of human BT549 cells after 48 hrs by sulforhodamine B assay; assay type: functional; conditions: BT-549, 48 h; outline: as §1
UACC-257 = assay: Growth inhibition of human UACC257 cells after 48 hrs by sulforhodamine B assay; assay type: functional; conditions: UACC-257, 48 h
A498 = assay: Growth inhibition of human A498 cells after 48 hrs by sulforhodamine B assay; assay type: functional; conditions: A498, 48 h; outline: as §1
[8] = Growth inhibition of human NCI-ADR-RES cells after 48 hrs by sulforhodamine B assay; assay type: functional; outline: as §1
HT-29 = assay: Growth inhibition of human HT-29 cells after 48 hrs by sulforhodamine B assay; assay type: functional; conditions: HT-29, 48 h; outline: as §1
UACC-62 = assay: Growth inhibition of human UACC62 cells after 48 hrs by sulforhodamine B assay; assay type: functional; conditions: UACC-62, 48 h
NCI-H23 = assay: Growth inhibition of human NCI-H23 cells after 48 hrs by sulforhodamine B assay; assay type: functional; conditions: NCI-H23, 48 h; outline: as §1
HCT-116 = assay: Growth inhibition of human HCT116 cells after 48 hrs by sulforhodamine B assay; assay type: functional; conditions: HCT-116, 48 h; outline: as §1
OVCAR-5 = assay: Growth inhibition of human OVCAR5 cells after 48 hrs by sulforhodamine B assay; assay type: functional; conditions: OVCAR-5, 48 h
MCF7 = assay: Growth inhibition of human MCF7 cells after 48 hrs by sulforhodamine B assay; assay type: functional; conditions: MCF7, 48 h; outline: as §1
NCI-H322M = assay: Growth inhibition of human NCI-H322M cells after 48 hrs by sulforhodamine B assay; assay type: functional; outline: as §1
SK-MEL-5 = assay: Growth inhibition of human SK-MEL-5 cells after 48 hrs by sulforhodamine B assay; assay type: functional; conditions: SK-MEL-5, 48 h
OVCAR-4 = assay: Growth inhibition of human OVCAR4 cells after 48 hrs by sulforhodamine B assay; assay type: functional; conditions: OVCAR-4, 48 h; outline: as §1
DU-145 = assay: Growth inhibition of human DU145 cells after 48 hrs by sulforhodamine B assay; assay type: functional; conditions: DU-145, 48 h; outline: as §1
ACHN = assay: Growth inhibition of human ACHN cells after 48 hrs by sulforhodamine B assay; assay type: functional; outline: as §1
OVCAR-8 = assay: Growth inhibition of human OVCAR8 cells after 48 hrs by sulforhodamine B assay; assay type: functional; conditions: OVCAR-8, 48 h
SNB-75 = assay: Growth inhibition of human SNB75 cells after 48 hrs by sulforhodamine B assay; assay type: functional; conditions: SNB-75, 48 h
SW-620 = assay: Growth inhibition of human SW620 cells after 48 hrs by sulforhodamine B assay; assay type: functional; conditions: SW-620, 48 h
A549 = assay: Growth inhibition of human A549 cells after 48 hrs by sulforhodamine B assay; assay type: functional; conditions: A549, 48 h; outline: as §1
[9] = Growth inhibition of human HCC2998 cells after 48 hrs by sulforhodamine B assay; assay type: functional; conditions: HCC 2998, 48 h; outline: as §1
OVCAR-3 = assay: Growth inhibition of human OVCAR3 cells after 48 hrs by sulforhodamine B assay; assay type: functional; conditions: OVCAR-3, 48 h; outline: as §1
[10] = Growth inhibition of human HOP92 cells after 48 hrs by sulforhodamine B assay; assay type: functional; conditions: HOP-92, 48 h; outline: as §1

SMILES: N#C/C(=C\c1c(-c2ccccc2)[nH]c2ccccc12)S(=O)(=O)c1ccccc1
- GI50 [1]: 4600 nM
- GI50 [2]: 2200 nM
- pEC50 (MT4): 6.40
- GI50 (TK-10): 5.6 µM
- GI50 (KM12): 652 nM
- GI50 [3]: 2500 nM
- GI50 (SK-MEL-2): 12.7 µM
- GI50 (NCI-H226): 4.1 µM
- GI50 [4]: 23.6 µM
- GI50 (HCT-15): 1100 nM
- GI50 (HL-60(TB)): 1800 nM
- GI50 [5]: 6.2 µM
- GI50 (Malme-3M): 8.4 µM
- GI50 (SK-MEL-28): 8.3 µM
- GI50 (NCI-H460): 2700 nM
- GI50 [6]: 3600 nM
- GI50 (MDA-MB-468): 1900 nM
- GI50 (SNB-19): 8.3 µM
- GI50 (U-251): 2600 nM
- GI50 (K562): 348 nM
- GI50 (UO-31): 6.7 µM
- GI50 [7]: 11.6 µM
- GI50 (UACC-257): 18.2 µM
- GI50 (A498): 11 µM
- GI50 [8]: 1100 nM
- GI50 (HT-29): 595 nM
- GI50 (UACC-62): 2600 nM
- GI50 (NCI-H23): 4700 nM
- GI50 (HCT-116): 2000 nM
- GI50 (OVCAR-5): 13.9 µM
- GI50 (MCF7): 2200 nM
- GI50 (NCI-H322M): 9.2 µM
- GI50 (SK-MEL-5): 1820 nM
- GI50 (OVCAR-4): 5.5 µM
- GI50 (DU-145): 2900 nM
- GI50 (ACHN): 7 µM
- GI50 (OVCAR-8): 6 µM
- GI50 (SNB-75): 1700 nM
- GI50 (SW-620): 570 nM
- GI50 (A549): 3700 nM
- GI50 [9]: 10.9 µM
- GI50 (OVCAR-3): 1400 nM
- GI50 [10]: 10.3 µM

SMILES: COc1ccc(-c2[nH]c3ccccc3c2/C=C(\C#N)S(=O)(=O)c2ccccc2)cc1
- GI50 [1]: 1300 nM
- GI50 [2]: 871 nM
- pEC50 (MT4): 6.70
- GI50 (TK-10): 4.8 µM
- GI50 (KM12): 374 nM
- GI50 [3]: 299 nM
- GI50 (SK-MEL-2): 18.1 µM
- GI50 (NCI-H226): 2.8 µM
- GI50 [4]: 0.682 µM
- GI50 (HCT-15): 554 nM
- GI50 (HL-60(TB)): 294 nM
- GI50 [5]: 1.3 µM
- GI50 (Malme-3M): 1.2 µM
- GI50 (SK-MEL-28): 1.8 µM
- GI50 (NCI-H460): 404 nM
- GI50 [6]: 1000 nM
- GI50 (MDA-MB-468): < 10 nM
- GI50 (SNB-19): 0.863 µM
- GI50 (U-251): 473 nM
- GI50 (K562): 535 nM
- GI50 (UO-31): 4.7 µM
- GI50 [7]: 1.6 µM
- GI50 (UACC-257): 10.7 µM
- GI50 (A498): 1.1 µM
- GI50 [8]: 428 nM
- GI50 (HT-29): 314 nM
- GI50 (UACC-62): 597 nM
- GI50 (NCI-H23): 932 nM
- GI50 (HCT-116): 399 nM
- GI50 (OVCAR-5): 1.9 µM
- GI50 (MCF7): 398 nM
- GI50 (NCI-H322M): 1.5 µM
- GI50 (SK-MEL-5): 344 nM
- GI50 (OVCAR-4): 0.578 µM
- GI50 (DU-145): 450 nM
- GI50 (ACHN): 1.9 µM
- GI50 (OVCAR-8): 1.3 µM
- GI50 (SNB-75): 379 nM
- GI50 (SW-620): 506 nM
- GI50 (A549): 803 nM
- GI50 [9]: 1.2 µM
- GI50 (OVCAR-3): 244 nM
- GI50 [10]: 2.3 µM
